Reference: ChEMBL document CHEMBL4138064, “Diazabicyclo analogues of maraviroc: synthesis, modeling, NMR studies and antiviral activity” (Medchemcomm, 2017)
Active and inactive are the calls of the source.

Key:
[1] = test system: Human immunodeficiency virus 1; test: Antiviral activity against CCR5-dependent HIV1 SF162 infected in human TZM-bl cells assessed as reduction in virus infection incubated for 48 hrs by luciferase reporter gene based viral neutralization assay; assay type: functional; conditions: Human immunodeficiency virus 1, SF162, TZM-bl
How it was run: (§1)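 Env-pseudotyped viruses made in 293T cells by proviral DNA transfection and titred by luciferase in TZM-bl cells. 200 TCID50 of virus preincubated 1 h at 37 °C with serially diluted compound (10 to 0.001 μM) in D-MEM/10% FBS. 10^4 TZM-bl cells per well with 15 μg/mL DEAE-dextran were then added, 37 °C, 48 h and 72 h. Four replicates per point. Luciferase read-out.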

[2] = test system: Human immunodeficiency virus 1; test: Antiviral activity against CCR5-dependent HIV1 clade B isolate QH0692 infected in human TZM-bl cells assessed as reduction in virus infection incubated for 48 hrs by luciferase reporter gene based viral neutralization assay; assay type: functional; conditions: Human immunodeficiency virus 1, clade B isolate QH0692, TZM-bl; how it was run: as §1
[3] = test system: Human immunodeficiency virus 1; test: Antiviral activity against CCR5-dependent HIV1 clade B isolate 6535 infected in human TZM-bl cells assessed as reduction in virus infection incubated for 48 hrs by luciferase reporter gene based viral neutralization assay; assay type: functional; conditions: Human immunodeficiency virus 1, clade B isolate 6535, TZM-bl; how it was run: as §1
[4] = test system: Human immunodeficiency virus 1; test: Antiviral activity against CCR5-dependent HIV1 clade B isolate PVO infected in human TZM-bl cells assessed as reduction in virus infection incubated for 48 hrs by luciferase reporter gene based viral neutralization assay; assay type: functional; conditions: Human immunodeficiency virus 1, clade B isolate PVO; how it was run: as §1
[5] = test system: Human immunodeficiency virus 1; test: Antiviral activity against CCR5-dependent HIV1 clade B isolate AC10 infected in human TZM-bl cells assessed as reduction in virus infection incubated for 48 hrs by luciferase reporter gene based viral neutralization assay; assay type: functional; conditions: Human immunodeficiency virus 1, clade B isolate AC10, 48 h; how it was run: as §1
[6] = test system: Human immunodeficiency virus 1; test: Antiviral activity against CCR5-dependent HIV1 cladC isolate ZM214 infected in human TZM-bl cells assessed as reduction in virus infection incubated for 48 hrs by luciferase reporter gene based viral neutralization assay; assay type: functional; conditions: Human immunodeficiency virus 1, cladC isolate ZM214, TZM-bl; how it was run: as §1
[7] = test system: Vesicular stomatitis virus; test: Antiviral activity against VSV G SVA.MLV#922 infected in human TZM-bl cells assessed as reduction in virus infection incubated for 48 hrs by luciferase reporter gene based viral neutralization assay; assay type: functional; conditions: G SVA.MLV#922, TZM-bl; how it was run: as §1
[8] = test system: Human immunodeficiency virus 1; test: Antiviral activity against CXCR4-dependent HIV1 HXB2 infected in human TZM-bl cells assessed as reduction in virus infection incubated for 48 hrs by luciferase reporter gene based viral neutralization assay; assay type: functional; conditions: Human immunodeficiency virus 1, HXB2, TZM-bl; how it was run: as §1
[9] = test system: Human immunodeficiency virus 1; test: Antiviral activity against CCR5-dependent HIV1 SF162 infected in human TZM-bl cells assessed as reduction in virus infection incubated for 72 hrs by luciferase reporter gene based viral neutralization assay; assay type: functional, organism-based
How it was run: (§2)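 Single-round infection of TZM-bl cells with env-pseudotyped virus at 200 TCID50, preincubated 1 h at 37 °C with serial compound dilutions (10 to 0.001 μM) in D-MEM with 10% FBS. TZM-bl cells (10^4/well) carrying 15 μg/mL DEAE-dextran were then added and cultured 48 and 72 h at 37 °C, 5% CO2. Luciferase RLU were read in four replicates per point. IC90 was the 90% RLU drop versus virus-only wells, minus cell-only background.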

[10] = test system: Human immunodeficiency virus 1; test: Antiviral activity against CCR5-dependent HIV1 clade B isolate QH0692 infected in human TZM-bl cells assessed as reduction in virus infection incubated for 72 hrs by luciferase reporter gene based viral neutralization assay; assay type: functional, organism-based; how it was run: as §2
[11] = test system: Human immunodeficiency virus 1; test: Antiviral activity against CCR5-dependent HIV1 clade B isolate 6535 infected in human TZM-bl cells assessed as reduction in virus infection incubated for 72 hrs by luciferase reporter gene based viral neutralization assay; assay type: functional, organism-based; how it was run: as §2
[12] = test system: Human immunodeficiency virus 1; test: Antiviral activity against CCR5-dependent HIV1 clade B isolate PVO infected in human TZM-bl cells assessed as reduction in virus infection incubated for 72 hrs by luciferase reporter gene based viral neutralization assay; assay type: functional, organism-based; how it was run: as §2
[13] = test system: Human immunodeficiency virus 1; test: Antiviral activity against CCR5-dependent HIV1 clade B isolate AC10 infected in human TZM-bl cells assessed as reduction in virus infection incubated for 72 hrs by luciferase reporter gene based viral neutralization assay; assay type: functional, organism-based; how it was run: as §2
[14] = test system: Human immunodeficiency virus 1; test: Antiviral activity against CCR5-dependent HIV1 cladC isolate ZM214 infected in human TZM-bl cells assessed as reduction in virus infection incubated for 72 hrs by luciferase reporter gene based viral neutralization assay; assay type: functional, organism-based; how it was run: as §2
[15] = test system: Vesicular stomatitis virus; test: Antiviral activity against VSV G SVA.MLV#922 infected in human TZM-bl cells assessed as reduction in virus infection incubated for 72 hrs by luciferase reporter gene based viral neutralization assay; assay type: functional, organism-based; how it was run: as §1
[16] = test system: Human immunodeficiency virus 1; test: Antiviral activity against CXCR4-dependent HIV1 HXB2 infected in human TZM-bl cells assessed as reduction in virus infection incubated for 72 hrs by luciferase reporter gene based viral neutralization assay; assay type: functional, organism-based; how it was run: as §2
[17] = test system: TZM; test: Toxicity in human TZM-bl cells assessed as reduction in cell proliferation at 10 uM incubated for 48 hrs by trypan blue staining based assay
[18] = test system: TZM; test: Toxicity in human TZM-bl cells assessed as reduction in cell proliferation at 10 uM incubated for 72 hrs by trypan blue staining based assay

Cc1nnc(C(C)C)n1N1CC2CCC(C1)N2CC[C@H](NC(=O)C1CCC(F)(F)CC1)c1ccccc1
Non-Toxic: Activity [17] | Activity [18]
active: Activity [9] | Activity [10] | Activity [11] | Activity [12] | Activity [13] | Activity [14] | Activity [15] | Activity [16]
20 to 1520 nM: IC90 [1] | IC90 [2] | IC90 [3] | IC90 [4] | IC90 [5] | IC90 [6]
> 10 µM: IC90 [7] | IC90 [8]

Cc1nnc(C(C)C)n1[C@@H]1C[C@H]2CC[C@@H](C1)N2CC[C@H](NC(=O)C1CCC(F)(F)CC1)c1ccccc1 [MARAVIROC]
Non-Toxic: Activity [17] | Activity [18]

Cc1nnc(C(C)C)n1[C@H]1C[C@H]2CC[C@@H](C1)N2CC[C@H](NC(=O)C1CCC(F)(F)CC1)c1ccccc1 [MARAVIROC]
active: Activity [9] | Activity [10] | Activity [11] | Activity [12] | Activity [13] | Activity [14] | Activity [15] | Activity [16]
> 10 µM: IC90 [7] | IC90 [8]
80 to 470 nM: IC90 [1] | IC90 [2] | IC90 [3] | IC90 [4] | IC90 [5] | IC90 [6]

Cc1nnc(C(C)C)n1N1CC2CCCC(C1)N2CC[C@H](NC(=O)C1CCC(F)(F)CC1)c1ccccc1
Non-Toxic: Activity [17] | Activity [18]
90 to 3540 nM: IC90 [1] | IC90 [2] | IC90 [3] | IC90 [4] | IC90 [5] | IC90 [6]
active: Activity [9] | Activity [10] | Activity [11] | Activity [12] | Activity [13] | Activity [14] | Activity [15] | Activity [16]
> 10 µM: IC90 [7] | IC90 [8]
